Experiment [1] concerns D1TNC1 astrocytes. Nature of the experiment: Flow cytometry of peptide uptake in D1TNC1 astrocytes. It counts as cell-based, rat. Particulars: 1 μM, 2 h, 37°C, trypsinized 15 min, triplicate (Figure 6). A general note: Flow cytometry measures light scatter and fluorescence of single cells or particles in a stream.
For experiment [2], the system named is PC-12 cells. Kind of experiment: Flow cytometry of peptide uptake in PC-12 cells. It counts as cell-based, rat. Particulars: 1 μM, 2 h, 37°C, trypsinized 15 min, triplicate (Figure 6).
In a further experiment the test system is COS-1 cells. Nature of the experiment: CLSM of peptide uptake in live COS-1 cells. Format: cell-based, African green monkey. The following applies: 1 μM, 2 h, live cells (Figure 4A). The essentials: (§1)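 Live-cell confocal imaging. Cells were seeded at 7.8 × 10^3 cells/cm2 and grown to about 50% confluency (about 24 h), then washed twice with PBS. Peptide (5-Fam labelled) was incubated in serum-free DMEM at 37°C, 5.0% CO2. Nuclei were stained with Hoechst 34580 (1 μg/mL final, last 20 min) and membranes with WGA–Alexa Fluor 594 (5 μg/mL final, last 10 min). Cells were then washed twice and imaged with a 60X objective; emission was read at 520/450/620 nm.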

In another experiment the test system is NIH/3T3 fibroblast cells. Nature of the experiment: CLSM of peptide uptake in live NIH/3T3 fibroblasts. It counts as cell-based, Swiss mouse. Particulars: 1 μM, 2 h, live cells (Figure 4B). The essentials: as §1
Experiment [3] relates to D1TNC1 astrocytes. Kind of experiment: CLSM of peptide uptake in live D1TNC1 astrocytes. It counts as cell-based, rat. Particulars: 1 μM, 2 h, live cells (Figure 4C). The essentials:
as §1

Experiment [4] concerns PC-12 cells. Nature of the experiment: CLSM of peptide uptake in PC-12 differentiated neurons. It counts as cell-based, rat. The following applies: 1 μM, 2 h, live cells (Figure 4D). In short, it runs like this:
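Neuronal differentiation and imaging. PC-12 cells were seeded at 3.9 × 10^3 cells/cm2 on poly-lysine plates and grown for 24 h. They were serum-starved for 24 h in F12K + 1% HS, then differentiated with 100 ng/mL β-NGF in the same medium for 6–8 days, refreshed every 2 days. Labelled peptide was incubated in F12K + 1% HS at 37°C, 5.0% CO2, with Hoechst 34580 and WGA–Alexa Fluor 594 counterstains. Live cells were imaged by confocal microscopy (60X).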

Where no end group is shown, it is not given here. The star is where a group is joined. 5FAM = O=C1OC2(c3ccc(O)cc3Oc3cc(O)ccc32)c2ccc(C(=O)*)cc21; Farnesyl = CC(C)=CCC/C(C)=C/CC/C(C)=C/C*

Regarding 5-Fam-KKSRRC(S-decyl)VLS [5b], the “entry into astrocytes compared with HeLa cells (flow cytometry)” value in the experiment on D1TNC1 astrocytes [1] is on record as “efficiency comparable to that observed with HeLa cells”. Further, the “entry into PC12 cells compared with HeLa cells (flow cytometry)” value with PC-12 cells [2] was “efficiency comparable to that observed with HeLa cells”.

5FAM-KKSRRC(Farnesyl)VLS [4b]: in the experiment with COS-1 cells, the “uptake in COS-1 cells (CLSM)” value is listed as “moderate uptake”. In addition, the “uptake in NIH/3T3 fibroblast cells (CLSM)” value in the experiment on NIH/3T3 fibroblast cells is on record as “moderate uptake”. For the same substance, in the experiment with D1TNC1 astrocytes [3], the “uptake in D1TNC1 astrocytes (CLSM)” value is “significant uptake”. The “uptake in PC-12 cells (CLSM)” value in the experiment on PC-12 cells [4] is “significant uptake”.

These data come from publication PMC2919362 (Chemical biology & drug design, 2010).
